According to paper PMC7051832 (ACS chemical biology, 2019):

Key:
[1] = biological target: E. coli dihydrofolate reductase (ecDHFR) (Escherichia coli, UniProt P0ABQ4); assay: NMR 15N-HSQC titration of model fragments binding to ecDHFR
How it was run: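 15N-ecDHFR at 100 μM, in bulk buffer (20 mM Tris pH 8.5, 100 mM NaCl, 10 mM DTT, 0.02% azide) or in reverse micelles (52.5 mM 10MAG, 18 mM LDAO, 4.5 mM DTAB, hexanol, pentane; W0 15; 5 mM in water core). Titrated with fragment. 15N-HSQC at 25 °C, 1024 × 64 complex points, 32 scans. Chemical shift perturbations fitted for Kd; error from fitting.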

interleukin-1β (IL-1β) = interleukin-1β (IL-1β) (Homo sapiens, UniProt P01584); assay: Reverse micelle; type: binding; conditions: RM encapsulated IL-1β
Sequence of interleukin-1β (IL-1β) (P01584 117-269): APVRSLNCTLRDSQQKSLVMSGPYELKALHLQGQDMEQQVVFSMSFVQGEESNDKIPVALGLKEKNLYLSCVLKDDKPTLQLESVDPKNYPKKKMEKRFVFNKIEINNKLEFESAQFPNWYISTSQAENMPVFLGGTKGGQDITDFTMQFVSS

Sequence of E. coli dihydrofolate reductase (ecDHFR) (P0ABQ4 whole entry, the tested form may be a part): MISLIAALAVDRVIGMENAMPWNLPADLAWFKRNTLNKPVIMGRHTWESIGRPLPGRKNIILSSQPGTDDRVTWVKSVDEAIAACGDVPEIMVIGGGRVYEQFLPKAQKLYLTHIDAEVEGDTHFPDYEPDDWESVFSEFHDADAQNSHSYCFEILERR

| Structure (SMILES) | Kd ([1]; binding to ecDHFR, natural cofactor, NMR titration) [µM] | degree of saturation of the protein ([1]; same absolute amounts of protein and ligand, both bulk and RM samples) | binding sites on the protein surface (interleukin-1β (IL-1β)) |
| --- | --- | --- | --- |
| NC(=O)c1ccc[n+]([C@@H]2O[C@H](COP(=O)([O-])OP(=O)(O)OC[C@H]3O[C@@H](n4cnc5c(N)ncnc54)[C@H](OP(=O)(O)O)[C@@H]3O)[C@@H](O)[C@H]2O)c1 [NADP^+] | 9 ± 2 | saturated the enzyme in both bulk and RM samples |  |
| OCc1ccc2nccn2c1 [imidazo[1,2-a]pyridine-6-ylmethanol] |  |  | bound to multiple sites on the protein surface |
